Laboratory results taken from paper PMC6796888 (ACS Omega, 2019).
In brackets after ≈: the same amount, converted by molar mass.

Columns and labels:
E. coli = assay: Synergistic assay with ciprofloxacin; assay type: cell-based, Escherichia coli; conditions: E. coli; 4l combined with CIP
S. typhimurium = assay: Synergistic assay with ciprofloxacin; assay type: cell-based, Salmonella typhimurium
P. aeruginosa = assay: Synergistic assay with ciprofloxacin; assay type: cell-based; conditions: P. aeruginosa; 4l combined with CIP
S. pneumoniae = assay: Synergistic assay with ciprofloxacin; assay type: cell-based, Streptococcus pneumoniae
E. faecalis = assay: Synergistic assay with ciprofloxacin; assay type: cell-based, Enterococcus faecalis
E. coli ATCC 25922 = assay: In vitro screening, % growth inhibition at 250 μg/mL; assay type: cell-based, Escherichia coli; conditions: Escherichia coli, ATCC25922, 24 h, read-out: % inhibition at 250 μg/mL
Method in brief: (§1)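 Test compounds dissolved in DMSO and diluted in test medium. Mid-log cultures diluted in nutrient broth to McFarland standard and treated with 250 μg/mL in 96-well plates, 37 °C, 160 rpm, 24 h. Growth read as OD at 580 nm; % inhibition calculated from absorbance against untreated growth. Run twice on different occasions.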

E. faecalis MTCC 439 = assay: as above; assay type: cell-based, Enterococcus faecalis; conditions: Enterococcus faecalis, MTCC439, 24 h, read-out: % inhibition at 250 μg/mL
Method in brief: as §1

P. auroginosa MTCC 2453 [1] = assay: as above; assay type: cell-based, Pseudomonas auroginosa; conditions: for inhibition at 250 µg/mL: Pseudomonas, MTCC2453, 24 h, read-out: % inhibition at 250 μg/mL
Method in brief: as §1

S. pneumoniae MTCC 655 = assay: as above; assay type: cell-based, Streptococcus pneumoniae; conditions: Streptococcus pneumoniae, MTCC655, 24 h, read-out: % inhibition at 250 μg/mL
Method in brief: as §1

P. auroginosa MTCC 2453 [2] = assay: MIC by broth microdilution; assay type: cell-based, Pseudomonas auroginosa; conditions: Pseudomonas, MTCC2453

Row | MIC in combination (E. coli) [µg/mL] | MIC in combination (S. typhimurium; S. typhimurium, 4l combined with CIP) [µg/mL] | MIC (S. typhimurium; Salmonella enterica, TYPHIMURIUM, read-out: MIC alone) [µg/mL] | MIC in combination (P. aeruginosa) [µg/mL] | MIC in combination (S. pneumoniae; S. pneumoniae, 4l combined with CIP) [µg/mL] | MIC (S. pneumoniae; Streptococcus pneumoniae, read-out: MIC alone) [µg/mL] | MIC in combination (E. faecalis; E. faecalis, 4l combined with CIP) [µg/mL] | MIC (E. faecalis; Enterococcus faecalis, read-out: MIC alone) [µg/mL] | MIC (P. auroginosa MTCC 2453 [2]) [µg/mL] | SMILES | inhibition at 250 µg/mL (E. coli ATCC 25922) [%] | inhibition at 250 µg/mL (E. faecalis MTCC 439) [%] | inhibition at 250 µg/mL (P. auroginosa MTCC 2453 [1]) [%] | inhibition at 250 µg/mL (S. pneumoniae MTCC 655) [%] | % inhibition at 250 μg/mL (P. auroginosa MTCC 2453 [1]; P. auroginosa MTCC 2453, 250 μg/mL, 24 h)
1 | 0.125 | 0.25 | 0.25 | 0.5 | 0.0625 | 0.25 | 0.0625 | 0.25 |  | O=C(O)c1cn(C2CC2)c2cc(N3CCNCC3)c(F)cc2c1=O [CIP, ciprofloxacin, reference compound] |  |  |  |  | 
2 |  |  |  |  |  |  |  |  |  | CNC1=C([N+](=O)[O-])C2(C(=O)Nc3ccccc32)C2=C(CC(C)(C)CC2=O)O1 (stereo not shown) [Compound 4a, 7,7-Dimethyl-2-(methylamino)-3-nitro-7,8-dihydrospiro[chromene-4,3′-indoline]-2′,5(6 H)-dione] | 43.2 | 41.5 | 37.3 | 29.7 | 
3 |  |  |  |  |  |  |  |  |  | CNC1=C([N+](=O)[O-])C2(C(=O)Nc3ccc(Cl)cc32)C2=C(CC(C)(C)CC2=O)O1 (stereo not shown) [Compound 4b] | 43.2 | 31.9 | 18 | 21.3 | 
4 |  |  |  |  |  |  |  |  | 250 (≈ 558 µM) | CNC1=C([N+](=O)[O-])C2(C(=O)Nc3ccc(Br)cc32)C2=C(CC(C)(C)CC2=O)O1 (stereo not shown) [Compound 4c] | 40.7 | 38.1 | 100 | 21.5 | complete growth inhibition
